From paper PMC10582678 (Clinical and Translational Science, 2023)

Columns and labels:
[1] = Preclinical safety in rats; format: in vivo; settings: stated in introduction
[2] = Plasma pharmacokinetics, single ascending dose; format: in vivo, human; settings: for CL/F / AUC(0-t): mean ± SD; for T last: median (min, max); for Tmax / half-life / AUC(0-inf) / MRT / Vd/F / AUC(0-t) / Cmax: human, plasma; for Tmax / half-life / AUC(0-inf) / MRT / Vd/F / AUC(0-t): oral; for Cmax: po
How it was run: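 Healthy subjects received single oral doses under fasting conditions: 100 mg (three subjects), or 200, 400, 600 or 800 mg in cohorts of eight randomized 6 active:2 placebo, double-blind. Plasma drug was quantified by validated HPLC-tandem accurate mass spectrometry with a calibration range of 5.00–5000 ng/mL. Cmax, Tmax, AUC, t1/2, CL/F, Vz/F and MRT were derived by noncompartmental analysis and reported as mean ± SD (%CV) or median.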

[3] = Plasma pharmacokinetics, multiple ascending doses; format: in vivo, human; settings: for CLss/F / AUC(0-t) / Cmax: mean ± SD; for AUC / Vd/F / concentration at 10 day / half-life / AUC(0-t) / Cmax / Tmax: human, plasma, oral; for AUC(0-t): AUC0-t; for Cmax: C max; for Tmax: T max
How it was run: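 This was a double-blind, placebo-controlled design with three cohorts of eight (6 active, 2 placebo). Cohorts received oral 200, 400 or 600 mg q.d. for 10 consecutive days, with extra predose trough samples on days 8 and 9. Plasma drug was measured by validated HPLC-tandem accurate mass spectrometry (5.00–5000 ng/mL). Noncompartmental parameters were reported for day 1 and day 10, with Rac(AUC) = AUC0-τ day 10/AUC0-t day 1.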

[4] = Safety, adverse events, food effect study; format: in vivo, human; settings: for AEs / Increased blood triglycerides / Abdominal discomfort / Constipation / Decreased leukocyte count / Decreased lymphocyte count / Decreased neutrophil count / Dermatitis allergic / Dyspepsia / Increased ALT / Increased AST / Increased blood bilirubin / Increased blood cholesterol / Increased blood creatinine / Lethargy / Mouth ulceration / Oropharyngeal pain / Sinus arrythmia / Treatment discontinuation due to AEs / Upper respiratory tract infection: Food effect 600 mg, n (%)
How it was run: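 Safety was monitored by vital signs, clinical laboratory tests, physical examination, 12-lead ECG, AEs and SAEs. AEs were coded with MedDRA 23.1 and graded by CTCAE 5.0. Subjects were discharged 6 days after the last dose, with a follow-up visit 8–14 days after the last dose. The safety set comprised randomized subjects who received active drug or placebo and had post-dose safety data.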

[5] = 200 mg, MAD 200 mg q.d., Day 10
[6] = 400 mg, MAD 400 mg q.d., Day 10
[7] = 600 mg, MAD 600 mg q.d., Day 10

## N#CN1C[C@H](n2nc(-c3ccc(Oc4ccc(Cl)cn4)cc3)c(C(N)=O)c2N)CCC12CC2 [SN1011, 5-amino-3-(4-((5-chloro-2-pyridinyl)oxy)phenyl)-1-((6R)-4-cyano-4-azaspiro[2.5]octan-6-yl)-1H-pyrazole-4-carboxamide]
[1]
  safety profile: acceptable safety profile
[2]; SAD 100 mg
  CL/F: 49.6 ± 13.9 (28%) L/h
  T last: 48.0 (48.0, 72.0) h
[2]; SAD 200 mg
  CL/F: 44.8 ± 15.3 (34%) L/h
  T last: 72.0 (48.0, 96.0) h
[2]; SAD 400 mg
  CL/F: 36.5 ± 9.1 (25%) L/h
  T last: 96.0 (72.0, 144.0) h
[2]; SAD 600 mg
  CL/F: 43.4 ± 19.5 (45%) L/h
  T last: 108.0 (72.0, 144.0) h
[2]; SAD 800 mg
  CL/F: 44.8 ± 22.3 (50%) L/h
  T last: 132.0 (120.0, 144.1) h
[2]
  Tmax: 3 to 5 h
  half-life: 15.5 to 21.8 h
[2]; 100 mg
  AUC(0-inf): 2110 ± 525 ng·h/mL
  MRT: 26.4 ± 1.7 h
  Tmax: 4 h
  Vd/F: 1210 ± 497 L
  half-life: 16.5 ± 2.1 h
  Cmax: 84.2 ± 16.4 ng/mL
[2]; 100 mg, AUC0-24, SAD 100 mg
  AUC(0-t): 1240 ± 339 ng·h/mL
[2]; 100 mg, AUC0-t, SAD 100 mg
  AUC(0-t): 1880 ± 523 ng·h/mL
[2]; 200 mg
  AUC(0-inf): 4920 ± 1710 ng·h/mL
  MRT: 22.9 ± 4 h
  Tmax: 3 h
  Vd/F: 989 ± 293 L
  half-life: 15.5 ± 2.4 h
  Cmax: 293 ± 132 ng/mL
[2]; 200 mg, AUC0-24, SAD 200 mg
  AUC(0-t): 3210 ± 1190 ng·h/mL
[2]; 200 mg, AUC0-t, SAD 200 mg
  AUC(0-t): 4700 ± 1730 ng·h/mL
[2]; 400 mg
  AUC(0-inf): 11600 ng·h/mL
  MRT: 29.4 ± 9.9 h
  Tmax: 3.5 h
  Vd/F: 997 ± 350 L
  half-life: 19.3 ± 6.5 h
  Cmax: 487 ± 221 ng/mL
[2]; 400 mg, AUC0-24, SAD 400 mg
  AUC(0-t): 6510 ± 1960 ng·h/mL
[2]; 400 mg, AUC0-t, SAD 400 mg
  AUC(0-t): 11300 ng·h/mL
[2]; 600 mg
  AUC(0-inf): 16800 ng·h/mL
  MRT: 28.7 ± 8.5 h
  Tmax: 4 h
  Vd/F: 1060 ± 227 L
  half-life: 19.1 ± 6.4 h
  Cmax: 674 ± 259 ng/mL
[2]; 600 mg, AUC0-24, SAD 600 mg
  AUC(0-t): 9100 ± 3420 ng·h/mL
[2]; 600 mg, AUC0-t, SAD 600 mg
  AUC(0-t): 16400 ng·h/mL
[2]; 800 mg
  AUC(0-inf): 22300 ng·h/mL
  MRT: 31.1 ± 6.3 h
  Tmax: 5 h
  Vd/F: 1400 ± 760 L
  half-life: 21.8 ± 4.1 h
  Cmax: 779 ± 405 ng/mL
[2]; 800 mg, AUC0-24, SAD 800 mg
  AUC(0-t): 11500 ng·h/mL
[2]; 800 mg, AUC0-t, SAD 800 mg
  AUC(0-t): 21900 ng·h/mL
[3]; MAD 200 mg q.d., Day 1, median (min, max)
  T last: 23.7 (23.7, 23.8) h
[3]; MAD 200 mg q.d., Day 10
  CLss/F: 27.2 ± 13.4 (49%) L/h
[3]; MAD 200 mg q.d., Day 10, median (min, max)
  T last: 120.0 (72.0, 120.0) h
[3]; MAD 400 mg q.d., Day 1, median (min, max)
  T last: 23.8 (23.7, 23.9) h
[3]; MAD 400 mg q.d., Day 10
  CLss/F: 27.4 ± 6.2 (23%) L/h
[3]; MAD 400 mg q.d., Day 10, median (min, max)
  T last: 120.0 (120.0, 120.0) h
[3]; MAD 600 mg q.d., Day 1, median (min, max)
  T last: 23.8 (23.7, 23.8) h
[3]; MAD 600 mg q.d., Day 10
  CLss/F: 30.0 ± 9.8 (33%) L/h
[3]; MAD 600 mg q.d., Day 10, median (min, max)
  T last: 120.0 (96.0, 120.0) h
[3]; 200 mg
  AUC: 8690 ± 3420 ng·h/mL
  Vd/F: 728 ± 161 L
  concentration at 10 day: 257 ± 111 ng/mL
  half-life: 20.5 ± 5.3 h
[3]; 200 mg, MAD 200 mg q.d., Day 1
  AUC(0-t): 4280 ± 1130 ng·h/mL
[3]; [5]
  AUC(0-t): 17300 ng·h/mL
  Cmax: 516 ± 172 ng/mL
[3]; 200 mg, MAD 200 mg q.d., Day 1, N = 5
  Cmax: 260 ± 54.8 ng/mL
[3]; 200 mg, MAD 200 mg q.d., Day 1, median (min, max)
  Tmax: 3 h
[3]; 200 mg, MAD 200 mg q.d., Day 10, median (min, max)
  Tmax: 3 h
[3]; 400 mg
  AUC: 15200 ng·h/mL
  Vd/F: 736 ± 181 L
  concentration at 10 day: 419 ± 121 ng/mL
  half-life: 19 ± 5.4 h
[3]; 400 mg, MAD 400 mg q.d., Day 1
  AUC(0-t): 9170 ± 1640 ng·h/mL
  Cmax: 727 ± 183 ng/mL
[3]; [6]
  AUC(0-t): 26400 ng·h/mL
  Cmax: 1070 ± 234 ng/mL
[3]; 400 mg, MAD 400 mg q.d., Day 1, median (min, max)
  Tmax: 4 h
[3]; 400 mg, MAD 400 mg q.d., Day 10, median (min, max)
  Tmax: 3.5 h
[3]; 600 mg
  AUC: 22000 ng·h/mL
  Vd/F: 872 ± 345 L
  concentration at 10 day: 531 ± 264 ng/mL
  half-life: 20.4 ± 4.1 h
[3]; 600 mg, MAD 600 mg q.d., Day 1
  AUC(0-t): 12200 ng·h/mL
  Cmax: 910 ± 332 ng/mL
[3]; [7]
  AUC(0-t): 40300 ng·h/mL
  Cmax: 1600 ± 497 ng/mL
[3]; 600 mg, MAD 600 mg q.d., Day 1, median (min, max)
  Tmax: 4 h
[3]; 600 mg, MAD 600 mg q.d., Day 10, median (min, max)
  Tmax: 2.5 h
[3]; MAD, steady-state conditions, across 200-600 mg q.d.
  Tmax: 2.5 to 3.5 h
[3]; once daily administration
  steady-state in the plasma achieved on: 8 days
[4]; Total N = 12
  AEs: 7 (58.3)
  Increased blood triglycerides: 5 (41.7)
[4]; column Fasted-Fed
  AEs: 5 (41.7)
  Abdominal discomfort: 0
  Constipation: 0
  Decreased leukocyte count: 0
  Decreased lymphocyte count: 0
  Decreased neutrophil count: 0
  Dermatitis allergic: 0
  Dyspepsia: 0
  Increased ALT: 0
  Increased AST: 0
  Increased blood bilirubin: 0
  Increased blood cholesterol: 0
  Increased blood creatinine: 0
  Increased blood triglycerides: 4 (33.3)
  Lethargy: 0
  Mouth ulceration: 0
  Oropharyngeal pain: 0
  Sinus arrythmia: 0
  Treatment discontinuation due to AEs: 1 (8.3)
  Upper respiratory tract infection: 0
[4]; column Fed-Fasted
  AEs: 2 (18.2)
  Abdominal discomfort: 0
  Constipation: 0
  Decreased leukocyte count: 0
  Decreased lymphocyte count: 0
  Decreased neutrophil count: 0
  Dermatitis allergic: 0
  Dyspepsia: 0
  Increased ALT: 0
  Increased AST: 0
  Increased blood bilirubin: 1 (9.1)
  Increased blood cholesterol: 0
  Increased blood creatinine: 0
  Increased blood triglycerides: 1 (9.1)
  Lethargy: 0
  Mouth ulceration: 0
  Oropharyngeal pain: 0
  Sinus arrythmia: 0
  Treatment discontinuation due to AEs: 0
  Upper respiratory tract infection: 0
[4]; food effect study, 12 subjects, 600 mg
  subjects who experienced AEs: 58.3%
[4]; food effect study, 12 subjects, increased triglycerides, grade 3
  subjects with AE leading to study discontinuation: 8.3%
